Holding throughout (type): functional
For experiment [1], the system named is Aspergillus niger. In words: Antifungal activity against Aspergillus niger MTCC 404 assessed as zone of inhibition at 33.7 uM incubated for 2 days by cross streak plate method. To be noted: MTCC 404, 48 h, time 2 day, read-out: IZ. In short, it runs like this:
(§1)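 Fungal strain (A. niger MTCC 404 or S. cerevisiae MTCC 1344) was incubated with the compound for 2 days at 37 °C. Growth inhibition was then assessed by the cross streak plate method.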

Experiment [2] in a line: Antioxidant activity assessed as DPPH radical scavenging activity.
For experiment [3], the system named is Saccharomyces cerevisiae. In words: Antifungal activity against Saccharomyces cerevisiae MTCC 1344 assessed as zone of inhibition at 33.7 uM incubated for 2 days by cross streak plate method. The following applies: MTCC 1344, 48 h, time 2 day, read-out: IZ. In short, it runs like this:
(§2)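 S. cerevisiae MTCC 1344 cultures were incubated for 2 days at 37 °C and then tested by the cross streak plate method.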

Experiment [4] deals with Aspergillus niger. The experiment in a line: Antifungal activity against Aspergillus niger MTCC 404 assessed as zone of inhibition at 16.8 uM incubated for 2 days by cross streak plate method. To be noted: MTCC 404, 48 h, time 2 day, read-out: IZ. The method, boiled down:
as §1

The subject of the next experiment is Escherichia coli. In words: Antibacterial activity against Escherichia coli MTCC 443 assessed as bacterial growth inhibition by microdilution method. In short, it runs like this: (§3)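 Broth microdilution against Gram-positive and Gram-negative strains. The endpoint is the minimal inhibitory concentration, in µg/ml.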
Another experiment concerns Bacillus subtilis. In words: Antibacterial activity against Bacillus subtilis MTCC 441 assessed as bacterial growth inhibition by microdilution method. The method, boiled down: as §3
(Broth dilution looks for growth in wells or tubes with falling amounts of substance.)

The test system of experiment [5] is Saccharomyces cerevisiae. The experiment in a line: Antifungal activity against Saccharomyces cerevisiae MTCC 1344 assessed as zone of inhibition at 16.8 uM incubated for 2 days by cross streak plate method. To be noted: MTCC 1344, 48 h, time 2 day, read-out: IZ. In short, it runs like this: as §1
The test system of a further experiment is Staphylococcus aureus. The experiment in a line: Antibacterial activity against Staphylococcus aureus MTCC 96 assessed as bacterial growth inhibition by microdilution method. In short, it runs like this: as §3
A further experiment concerns Pseudomonas aeruginosa. In words: Antibacterial activity against Pseudomonas aeruginosa MTCC 424 assessed as bacterial growth inhibition by microdilution method. In short, it runs like this: as §3
Experiment [6] deals with Aspergillus niger. The experiment in a line: Antifungal activity against Aspergillus niger MTCC 404 assessed as zone of inhibition at 25.2 uM incubated for 2 days by cross streak plate method. The following applies: MTCC 404, 48 h, time 2 day, read-out: IZ. In short, it runs like this: as §1
In experiment [7] the test system is Saccharomyces cerevisiae. In words: Antifungal activity against Saccharomyces cerevisiae MTCC 1344 assessed as zone of inhibition at 25.2 uM incubated for 2 days by cross streak plate method. The following applies: MTCC 1344, 48 h, time 2 day, read-out: IZ. In short, it runs like this:
as §1

Experiment [8] concerns Saccharomyces cerevisiae. The experiment in a line: Antifungal activity against Saccharomyces cerevisiae MTCC 1344 assessed as zone of inhibition at 29.7 uM incubated for 2 days by cross streak plate method. The following applies: MTCC 1344, 48 h, time 2 day, read-out: IZ. In short, it runs like this: as §1
For experiment [9], the system named is Aspergillus niger. In words: Antifungal activity against Aspergillus niger MTCC 404 assessed as zone of inhibition at 22.2 uM incubated for 2 days by cross streak plate method. The following applies: MTCC 404, 48 h, time 2 day, read-out: IZ. The method, boiled down:
as §1

In experiment [10] the test system is Aspergillus niger. In words: Antifungal activity against Aspergillus niger MTCC 404 assessed as zone of inhibition at 14.8 uM incubated for 2 days by cross streak plate method. The following applies: MTCC 404, 48 h, time 2 day, read-out: IZ. In short, it runs like this:
as §1

In experiment [11] the test system is Saccharomyces cerevisiae. The experiment in a line: Antifungal activity against Saccharomyces cerevisiae MTCC 1344 assessed as zone of inhibition at 22.2 uM incubated for 2 days by cross streak plate method. To be noted: MTCC 1344, 48 h, time 2 day, read-out: IZ. The method, boiled down: as §1
For experiment [12], the system named is Aspergillus niger. In words: Antifungal activity against Aspergillus niger MTCC 404 assessed as zone of inhibition at 29.7 uM incubated for 2 days by cross streak plate method. The following applies: MTCC 404, 48 h, time 2 day, read-out: IZ. The method, boiled down:
as §1

Experiment [13] has as its system Saccharomyces cerevisiae. The experiment in a line: Antifungal activity against Saccharomyces cerevisiae MTCC 1344 assessed as zone of inhibition at 14.8 uM incubated for 2 days by cross streak plate method. To be noted: MTCC 1344, 48 h, time 2 day, read-out: IZ. The method, boiled down: as §1
Experiment [14] relates to Aspergillus niger. In words: Antifungal activity against Aspergillus niger MTCC 404 assessed as zone of inhibition at 23.9 uM incubated for 2 days by cross streak plate method. The following applies: MTCC 404, 48 h, time 2 day, read-out: IZ. In short, it runs like this: as §1
In experiment [15] the test system is Saccharomyces cerevisiae. The experiment in a line: Antifungal activity against Saccharomyces cerevisiae MTCC 1344 assessed as zone of inhibition at 23.9 uM incubated for 2 days by cross streak plate method. The following applies: MTCC 1344, 48 h, time 2 day, read-out: IZ. In short, it runs like this: as §1
Experiment [16] concerns Aspergillus niger. The experiment in a line: Antifungal activity against Aspergillus niger MTCC 404 assessed as zone of inhibition at 31.8 uM incubated for 2 days by cross streak plate method. To be noted: MTCC 404, 48 h, time 2 day, read-out: IZ. In short, it runs like this: as §1
Experiment [17] deals with Saccharomyces cerevisiae. In words: Antifungal activity against Saccharomyces cerevisiae MTCC 1344 assessed as zone of inhibition at 15.9 uM incubated for 2 days by cross streak plate method. The following applies: MTCC 1344, 48 h, time 2 day, read-out: IZ. The method, boiled down: as §1
Experiment [18] relates to Saccharomyces cerevisiae. The experiment in a line: Antifungal activity against Saccharomyces cerevisiae MTCC 1344 assessed as zone of inhibition at 31.8 uM incubated for 2 days by cross streak plate method. The following applies: MTCC 1344, 48 h, time 2 day, read-out: IZ. In short, it runs like this: as §1
Experiment [19] concerns Aspergillus niger. In words: Antifungal activity against Aspergillus niger MTCC 404 assessed as zone of inhibition at 15.9 uM incubated for 2 days by cross streak plate method. The following applies: MTCC 404, 48 h, time 2 day, read-out: IZ. In short, it runs like this: as §1
Experiment [20] deals with Aspergillus niger. In words: Antifungal activity against Aspergillus niger MTCC 404 assessed as zone of inhibition at 36.6 uM incubated for 2 days by cross streak plate method. To be noted: MTCC 404, 48 h, time 2 day, read-out: IZ. The method, boiled down: as §1
Experiment [21] has as its system Aspergillus niger. The experiment in a line: Antifungal activity against Aspergillus niger MTCC 404 assessed as zone of inhibition at 18.3 uM incubated for 2 days by cross streak plate method. The following applies: MTCC 404, 48 h, time 2 day, read-out: IZ. The method, boiled down: as §1
The subject of experiment [22] is Saccharomyces cerevisiae. In words: Antifungal activity against Saccharomyces cerevisiae MTCC 1344 assessed as zone of inhibition at 36.6 uM incubated for 2 days by cross streak plate method. To be noted: MTCC 1344, 48 h, time 2 day, read-out: IZ. In short, it runs like this:
as §2

The subject of experiment [23] is Aspergillus niger. In words: Antifungal activity against Aspergillus niger MTCC 404 assessed as zone of inhibition at 27.5 uM incubated for 2 days by cross streak plate method. The following applies: MTCC 404, 48 h, time 2 day, read-out: IZ. In short, it runs like this: as §1
For experiment [24], the system named is Saccharomyces cerevisiae. The experiment in a line: Antifungal activity against Saccharomyces cerevisiae MTCC 1344 assessed as zone of inhibition at 18.3 uM incubated for 2 days by cross streak plate method. The following applies: MTCC 1344, 48 h, time 2 day, read-out: IZ. The method, boiled down: as §1
The test system of experiment [25] is Saccharomyces cerevisiae. The experiment in a line: Antifungal activity against Saccharomyces cerevisiae MTCC 1344 assessed as zone of inhibition at 27.5 uM incubated for 2 days by cross streak plate method. The following applies: MTCC 1344, 48 h, time 2 day, read-out: IZ. The method, boiled down: as §1

The source made the active and inactive calls.

Consider five molecules from ChEMBL document CHEMBL4814044, “Design and synthesis, biological evaluation of bis-(1,2,3- and 1,2,4)-triazole derivatives as potential antimicrobial and antifungal agents” (2021).

Broadly, the MIC is the smallest concentration in the dilution series that meets the test's criterion for growth inhibition.

Consider `O=C(CSc1nnc(-c2ccccc2OCc2cn(-c3ccc(Cl)cc3)nn2)n1Cc1ccccc1)c1ccccc1`, for which the zone of inhibition at 33.7 µM in the experiment on Aspergillus niger [1] worked out at 8.2 mm; in the experiment with Saccharomyces cerevisiae [3] it was 7 mm. Besides, the result in experiment [2] was inactive. Also, the zone of inhibition at 16.8 µM in the experiment on Aspergillus niger [4] came out at 6 mm; with Saccharomyces cerevisiae [5] it was 5.8 mm. The minimum inhibitory concentration (MIC) in the experiment with Escherichia coli worked out at 10 µg/mL; in the experiment on Bacillus subtilis, 5.2 µg/mL; with Staphylococcus aureus, 9.7 µg/mL; in the experiment on Pseudomonas aeruginosa it was 9 µg/mL. For the same molecule, the values for the zone of inhibition at 25.2 µM in the experiment on Aspergillus niger [6] and with Saccharomyces cerevisiae [7] were 8 mm and 5.7 mm, respectively.

As to `O=C(CSc1nnc(-c2ccccc2OCc2cn(-c3ccccc3)nn2)n1Cc1ccccc1)c1ccccc1`, the zone of inhibition at 33.7 µM with Aspergillus niger [1] and in the experiment on Saccharomyces cerevisiae [3] was 3 mm in each case. Also, in experiment [2], the outcome was inactive. Also, the zone of inhibition at 16.8 µM with Aspergillus niger [4] and in the experiment on Saccharomyces cerevisiae [5] was 2 mm each time. The minimum inhibitory concentration (MIC) in the experiment on Escherichia coli amounted to 10 µg/mL; in the experiment with Bacillus subtilis, 5 µg/mL; with Staphylococcus aureus, 7.9 µg/mL; in the experiment with Pseudomonas aeruginosa it was 7.5 µg/mL. The zone of inhibition at 25.2 µM with Aspergillus niger [6] and in the experiment on Saccharomyces cerevisiae [7] was 3 mm throughout.

As to `O=C(CSc1nnc(-c2ccccc2OCc2cn(-c3ccc(Cl)cc3)nn2)n1Cc1ccccc1)c1ccc(Br)cc1`, the outcome in experiment [2] was inactive. Besides, the MIC in the experiment with Escherichia coli turned out to be 9 µg/mL; in the experiment on Bacillus subtilis, 4.4 µg/mL; in the experiment with Staphylococcus aureus it was 8.5 µg/mL; in the experiment with Pseudomonas aeruginosa, 8.1 µg/mL. Further, the zone of inhibition at 29.7 µM with Saccharomyces cerevisiae [8] and with Aspergillus niger [12] was 3 mm in each case. The zone of inhibition at 22.2 µM in the experiment on Aspergillus niger [9] and in the experiment on Saccharomyces cerevisiae [11] was 2 mm each time. For the same molecule, the values for the zone of inhibition at 14.8 µM in the experiment with Aspergillus niger [10] and in the experiment on Saccharomyces cerevisiae [13] were 2 mm and 1.5 mm, respectively.

Regarding `O=C(CSc1nnc(-c2ccccc2OCc2cn(-c3ccccc3)nn2)n1Cc1ccccc1)c1cccc(Cl)c1`, the zone of inhibition at 23.9 µM in the experiment on Aspergillus niger [14] and in the experiment on Saccharomyces cerevisiae [15] was 2 mm each time. Moreover, the zone of inhibition at 31.8 µM in the experiment on Aspergillus niger [16] and in the experiment with Saccharomyces cerevisiae [18] was 3 mm throughout. Moreover, the figures for the zone of inhibition at 15.9 µM with Saccharomyces cerevisiae [17] and with Aspergillus niger [19] were 1.5 mm and 2 mm, respectively. Further, the result in experiment [2] was inactive. The minimum inhibitory concentration (MIC) was above 40.8 µg/mL in the experiment with Escherichia coli, 4.1 µg/mL in the experiment with Bacillus subtilis, 8 µg/mL in the experiment on Staphylococcus aureus and 7.5 µg/mL in the experiment with Pseudomonas aeruginosa.

`O=C(Sc1nnc(-c2ccccc2OCc2cn(-c3ccccc3)nn2)n1Cc1ccccc1)c1ccccc1`: the zone of inhibition at 36.6 µM in the experiment on Aspergillus niger [20] amounted to 7 mm; in the experiment with Saccharomyces cerevisiae [22], 6.7 mm. The figures for the zone of inhibition at 18.3 µM in the experiment with Aspergillus niger [21] and in the experiment on Saccharomyces cerevisiae [24] were 5.5 mm and 6 mm, respectively. Also, in experiment [2], the result was inactive. In addition, the minimal inhibitory concentration (MIC) in the experiment with Escherichia coli came to 10 µg/mL; with Bacillus subtilis, 4 µg/mL; in the experiment on Staphylococcus aureus it was 8.9 µg/mL; with Pseudomonas aeruginosa, 8.7 µg/mL. Also, the zone of inhibition at 27.5 µM with Aspergillus niger [23] and in the experiment with Saccharomyces cerevisiae [25] was 6.8 mm each time.
